Calls of active or inactive are those of the source. The calls are words filed in the database; no cut-off is given here. Where a SMILES comes first, the peptide text is derived from it. Bridges are numbered along the chain shown (N, C = ends).
How the values were obtained:
[1] = Stability in 0.2 M aqueous HCl after 6 hrs by HPLC-MS analysis; assay type: physicochemical; settings: read-out: Stability
Procedure, shortened: (§1)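 Peptides were boiled at 100 °C, exposed to hydrochloride solution, or incubated with proteases for up to 6 h. Integrity was determined by HPLC and MS.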

[2] = Stability of the compound assessed as trypsin (unknown origin)-mediated compound degradation at enzyme to peptide ratio of 1:50 after 6 hrs by HPLC-MS analysis; assay type: ADME; settings: human; procedure, shortened: as §1
[3] = Stability in pH 7 phosphate buffer at 0.1 mM at 100 degC after 6 hrs by HPLC-MS analysis; assay type: physicochemical; settings: read-out: Stability; procedure, shortened: as §1
[4] = target: T1, Serine protease 1 (Bos taurus) (UniProt P00760); test: Inhibition of bovine beta-trypsin up to 100 uM using BAPNA as substrate preincubated for 15 mins followed by substrate addition measured over 60 mins by spectrometric method
T1 sequence (whole entry): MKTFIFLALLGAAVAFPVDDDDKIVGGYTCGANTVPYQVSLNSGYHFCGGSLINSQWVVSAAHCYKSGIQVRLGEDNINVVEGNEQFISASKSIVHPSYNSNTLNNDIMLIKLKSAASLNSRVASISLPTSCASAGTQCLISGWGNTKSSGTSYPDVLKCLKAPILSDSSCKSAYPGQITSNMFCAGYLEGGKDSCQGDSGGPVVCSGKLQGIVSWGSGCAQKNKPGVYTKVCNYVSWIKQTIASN
Procedure, shortened: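 Trypsin activity was measured at 37°C with the chromogenic substrate BAPNA (N-α-benzoyl-DL-arginine 4-nitroanilide), reading absorbance at 405 nm. […] Runs were in triplicate, reported as mean ± SD.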

[5] = Stability of the compound assessed as pepsin (unknown origin)-mediated compound degradation at enzyme to peptide ratio of 1:50 after 6 hrs by HPLC-MS analysis; assay type: ADME; settings: human; for Stability: 6 h; procedure, shortened: as §1
HeLa = test: Cytotoxicity against human HeLa cells up to 40 uM after 24 hrs by PrestoBlue cell viability assay; assay type: cell-based
B1 bradykinin receptor = target: T2, B1 bradykinin receptor (Homo sapiens, UniProt P46663); test: Antagonist activity against bradykinin B1 receptor in human HeLa cells assessed as inhibition of Des-Arg9-BK-induced increase in intracellular Ca2+ level by Fluro-4 direct calcium dye based fluorescence assay; assay type: functional, cell-based
T2 sequence (P46663 whole entry): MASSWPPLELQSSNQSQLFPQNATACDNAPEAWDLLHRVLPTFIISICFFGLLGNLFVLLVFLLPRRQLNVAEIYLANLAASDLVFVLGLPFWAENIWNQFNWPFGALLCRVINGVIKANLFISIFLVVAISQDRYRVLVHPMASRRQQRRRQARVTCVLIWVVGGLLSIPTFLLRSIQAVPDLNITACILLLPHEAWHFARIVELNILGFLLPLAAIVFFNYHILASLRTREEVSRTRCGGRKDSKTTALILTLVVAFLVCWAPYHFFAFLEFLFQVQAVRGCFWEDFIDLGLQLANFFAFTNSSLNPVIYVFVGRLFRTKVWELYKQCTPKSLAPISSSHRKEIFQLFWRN
Procedure, shortened: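 HeLa cells were pre-loaded with fluo-4 Direct dye and pretreated with peptide at 0 to 10 µM. B1 agonist des-Arg9-BK (100 nM) was then added to raise intracellular Ca2+, read as fluorescence change.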

[6] = Metabolic stability in human serum assessed as parent compound remaining after 6 hrs by UPLC method; assay type: ADME, cell-free; settings: read-out: Stability
Procedure, shortened: (§2)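 Peptides were incubated in human serum for up to 6 h, sampled at time points, and the intact fraction was expressed relative to 0 h. Runs were in triplicate, reported as mean ± SD.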

Mus musculus [7] = test: Analgesic activity in ICR mouse assessed as increase in pain response latency at 0.03 to 1 mg/kg,ip measured after 10 mins by hot plate assay relative to control; assay type: functional, organism-based
Procedure, shortened: (§3)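 Mouse hot plate test with hind paw-licking as the nociceptive end point. Peptides were given i.p. or p.o. at several doses, with phosphate-buffered saline as the control. Response latency was compared with each animal's baseline latency and expressed as percent increment in response time.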

Mus musculus [8] = test: Analgesic activity in ICR mouse assessed as increase in pain response latency at 0.3 to 10 mg/kg administered through oral gavage 30 mins prior to test by hot plate assay relative to control; assay type: functional; procedure, shortened: as §3
Mus musculus [9] = test: Analgesic activity in ICR mouse assessed as increase in pain response latency at 1 mg/kg,ip measured after 10 mins by hot plate assay relative to control; assay type: functional; procedure, shortened: as §3
Mus musculus [10] = test: Analgesic activity in ICR mouse assessed as increase in pain response latency at 10 mg/kg administered through oral gavage 30 mins prior to test by hot plate assay relative to control; assay type: functional; procedure, shortened: as §3
[11] = Drug uptake in ICR mouse serum at 10 mg/kg, po after 4 hrs; assay type: ADME, organism-based; settings: read-out: Drug uptake
Procedure, shortened: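 Peptide was given orally at 10 mg/kg, and its serum concentration was measured 4 h later.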

Serine protease 1 = target: T3, Serine protease 1 (Bos taurus, UniProt P00760); test: Inhibition of bovine beta-trypsin using BAPNA as substrate preincubated for 15 mins followed by substrate addition measured over 60 mins by Dixon plot analysis
T3 sequence (P00760 whole entry): T1 sequence (whole entry)

Serum = test: Metabolic stability in human serum after 2 hrs by UPLC method; assay type: ADME, cell-free; procedure, shortened: as §2

| remaining at 6 h [1] [%] | Stability [2] | remaining at 6 h, 100 µM [3] [%] | inhibition [4] | Stability [5] | IC50 (B1 bradykinin receptor) [µM] | remaining at 6 h [6] [%] | concentration at 4 h [11] [µM] | Ki (Serine protease 1) [µM] | Stability (Serum) | metabolised at 6 h ([5]; pepsin, read-out: Drug degradation) [%] | Structure (SMILES) | Activity (HeLa) | Activity (Mus musculus [7]) | Activity (Mus musculus [8]) | Activity (Mus musculus [9]) [%] | Activity (Mus musculus [10]) [%] |
| --- | --- | --- | --- | --- | --- | --- | --- | --- | --- | --- | --- | --- | --- | --- | --- | --- |
| > 80 | Unstable | > 80 | Active | Unstable |  |  |  |  |  |  | CC[C@H](C)[C@@H]1NC(=O)[C@@H]2CCCN2C(=O)[C@@H]2CCCN2C(=O)[C@H]([C@@H](C)CC)NC(=O)[C@H](CO)NC(=O)[C@H](CCCCN)NC(=O)[C@H]([C@@H](C)O)NC(=O)[C@@H](N)CSSC[C@@H](C(=O)N[C@@H](CCCCN)C(=O)N[C@@H](CCCNC(=N)N)C(=O)N2CCC[C@H]2C(=O)N2CCC[C@H]2C(=O)NCC(=O)N[C@@H](Cc2ccccc2)C(=O)N[C@@H](CO)C(=O)N2CCC[C@H]2C(=O)N[C@@H](CC(C)C)C(=O)O)NC1=O (H-CTKSIPPICKRPPGFSPL-OH; disulfide 1-9) | Non-Toxic |  |  |  |  |
| > 80 | Unstable | > 80 | inactive | Stable | 4.04 | > 90 |  |  |  |  | CC(C)C[C@@H]1NC(=O)[C@@H]2CCCN2C(=O)[C@H](CO)NC(=O)[C@H](Cc2ccccc2)NC(=O)CNC(=O)[C@@H]2CCCN2C(=O)[C@@H]2CCCN2C(=O)[C@H](CCCNC(=N)N)NC(=O)[C@H](CCCCN)NC(=O)[C@@H]2CSSC[C@H](NC1=O)C(=O)N[C@@H](Cc1ccccc1)C(=O)N1CCC[C@H]1C(=O)N[C@@H](CC(=O)O)C(=O)NCC(=O)N[C@@H](CCCNC(=N)N)C(=O)N2 (cyclo(CFPDGRCKRPPGFSPL); disulfide 1-7) | Non-Toxic |  |  |  |  |
| > 80 | Unstable | > 80 |  | Unstable |  |  |  |  |  |  | CC(C)C[C@@H]1NC(=O)[C@@H]2CCCN2C(=O)[C@H](CO)NC(=O)[C@H](Cc2ccccc2)NC(=O)CNC(=O)[C@@H]2CCCN2C(=O)[C@@H]2CCCN2C(=O)[C@H](CCCNC(=N)N)NC(=O)[C@H](CCCCN)NC(=O)[C@@H](NC(=O)[C@H](CCCNC(=N)N)NC(=O)CN)CSSC[C@@H](C(=O)N[C@@H](Cc2ccccc2)C(=O)N2CCC[C@H]2C(=O)N[C@@H](CC(=O)O)C(=O)O)NC1=O (H-GRCKRPPGFSPLCFPD-OH; disulfide 3-13) | Non-Toxic |  |  |  |  |
| > 80 |  | > 80 | Active |  |  |  |  |  |  |  | CC[C@H](C)[C@@H]1NC(=O)[C@@H]2CCCN2C(=O)[C@@H]2CCCN2C(=O)[C@H]([C@@H](C)CC)NC(=O)[C@H](CO)NC(=O)[C@H](CCCCN)NC(=O)[C@H]([C@@H](C)O)NC(=O)[C@@H]2CSSC[C@H](NC1=O)C(=O)N[C@@H](Cc1ccccc1)C(=O)N1CCC[C@H]1C(=O)N[C@@H](CC(=O)O)C(=O)NCC(=O)N[C@@H](CCCNC(=N)N)C(=O)N2 | Non-Toxic | inactive | inactive |  |  |
| > 80 | Stable | > 80 | Active | Stable | 2 | > 90 | 11.5 | 0.00512 |  |  | CC[C@H](C)[C@@H]1NC(=O)[C@@H]2CCCN2C(=O)[C@@H]2CCCN2C(=O)[C@H]([C@@H](C)CC)NC(=O)[C@H](CO)NC(=O)[C@H](CCCCN)NC(=O)[C@H]([C@@H](C)O)NC(=O)[C@@H]2CSSC[C@H](NC1=O)C(=O)N[C@@H](CCCCN)C(=O)N[C@@H](CCCNC(=N)N)C(=O)N1CCC[C@H]1C(=O)N1CCC[C@H]1C(=O)NCC(=O)N[C@@H](Cc1ccccc1)C(=O)N[C@@H](CO)C(=O)N1CCC[C@H]1C(=O)N[C@@H](CC(C)C)C(=O)N2 (cyclo(CKRPPGFSPLCTKSIPPI); disulfide 1-11) | Non-Toxic |  |  | 125 | 71 |
| > 80 | Stable | > 80 |  |  |  |  |  |  | Unstable | > 50 | CC(C)C[C@H](NC(=O)[C@@H]1CCCN1C(=O)[C@H](CO)NC(=O)[C@H](Cc1ccccc1)NC(=O)CNC(=O)[C@@H]1CCCN1C(=O)[C@@H]1CCCN1C(=O)[C@H](CCCN=C(N)N)NC(=O)[C@@H](N)CCCCN)C(=O)O | Non-Toxic |  | <10% | 201 |  |

Source: ChEMBL document CHEMBL4000179, “An Orally Active Bradykinin B1 Receptor Antagonist Engineered as a Bifunctional Chimera of Sunflower Trypsin Inhibitor” (J Med Chem, 2017)
